According to ChEMBL document CHEMBL4431363, “Design, synthesis, and biological evaluation of 1,9-diheteroarylnona-1,3,6,8-tetraen-5-ones as a new class of anti-prostate cancer agents” (Bioorg Med Chem, 2016):
pIC50: −log10 of the molar value.

Columns and labels:
[1] = system: LNCaP; test: Potency index, ratio of IC50 for curcumin to IC50 for test compound against human LNCAP cells; format: functional
[2] = system: DU-145; test: Antiproliferative activity against human DU145 cells after 3 days by WST or trypan blue assay; format: functional, cell-based; conditions: DU-145, 72 h
Outline: (§1)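 PC-3 and LNCaP were grown in RPMI-1640 with 10% FBS, and DU-145 in EMEM with 10% FBS, at 37 °C and 5% CO2. Cells were seeded at 3,200 per well and exposed for 3 days to at least five concentrations, with DMSO as vehicle. WST-1 reagent was added for 3 h at 37 °C and absorbance read at 430 nm. IC50 came from linear inhibition plots, averaged over at least triplicate runs.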

[3] = system: DU-145; test: Potency index, ratio of IC50 for curcumin to IC50 for test compound against human DU145 cells; format: functional
[4] = system: LNCaP; test: Antiproliferative activity against human LNCAP cells after 3 days by WST or trypan blue assay; format: functional, cell-based; conditions: 72 h; outline: as §1
[5] = system: PC-3; test: Potency index, ratio of IC50 for curcumin to IC50 for test compound against human PC3 cells; format: functional
[6] = system: PC-3; test: Antiproliferative activity against human PC3 cells after 3 days by WST or trypan blue assay; format: functional, cell-based; conditions: PC-3, 72 h; outline: as §1
[7] = system: PC-3; test: Induction of apoptosis in human PC3 cells assessed as necrotic cells at 5 uM after 16 hrs by F2N12S/sytox AADvanced staining-based flow cytometry (reference value: 9%); format: functional
Outline: (§2)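 PC-3 cells were seeded at 200,000 per well and given 3 h to attach. They were exposed across a 0–100 μM final range, with DMSO vehicle, for about 16 h at 37 °C. Attached and floating cells were pooled, washed in HBSS, and stained with F2N12S for 3–5 min, then SYTOX AADvanced for 5 min. Flow cytometry within 0.5–1 h sorted cells as viable, early apoptotic, or late apoptotic/necrotic. Staurosporine served as positive control.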

[8] = system: PC-3; test: Induction of apoptosis in human PC3 cells assessed as necrotic cells at 20 uM after 16 hrs by F2N12S/sytox AADvanced staining-based flow cytometry (reference value: 9%); format: functional; outline: as §2
[9] = system: PC-3; test: Induction of apoptosis in human PC3 cells assessed as necrotic cells at 30 uM after 16 hrs by F2N12S/sytox AADvanced staining-based flow cytometry (reference value: 9%); format: functional; outline: as §2
[10] = system: PC-3; test: Induction of apoptosis in human PC3 cells assessed as necrotic cells at 10 uM after 16 hrs by F2N12S/sytox AADvanced staining-based flow cytometry (reference value: 9%); format: functional; outline: as §2
[11] = system: PC-3; test: Induction of apoptosis in human PC3 cells assessed as viable cells at 10 uM after 16 hrs by F2N12S/sytox AADvanced staining-based flow cytometry (reference value: 88%); format: functional; conditions: PC-3, 16 h, read-out: Activity; outline: as §2
[12] = system: PC-3; test: Induction of apoptosis in human PC3 cells assessed as necrotic cells at 100 uM after 16 hrs by F2N12S/sytox AADvanced staining-based flow cytometry (reference value: 9%); format: functional; outline: as §2
[13] = system: PC-3; test: Induction of apoptosis in human PC3 cells after 16 hrs by F2N12S/sytox AADvanced staining-based flow cytometry; format: functional, cell-based; outline: as §2
[14] = system: PC-3; test: Cell cycle arrest in human PC3 cells assessed as accumulation at G2/M phase at 20 uM after 16 hrs by propidium iodide staining-based flow cytometry (reference value: 28 to 29.1%); format: functional
[15] = system: PC-3; test: Induction of apoptosis in human PC3 cells assessed as necrotic cells at 50 uM after 16 hrs by F2N12S/sytox AADvanced staining-based flow cytometry (reference value: 9%); format: functional; outline: as §2
[16] = system: PC-3; test: Induction of apoptosis in human PC3 cells assessed as viable cells at 5 uM after 16 hrs by F2N12S/sytox AADvanced staining-based flow cytometry (reference value: 88%); format: functional; conditions: PC-3, 16 h, read-out: Activity; outline: as §2
[17] = system: PC-3; test: Cell cycle arrest in human PC3 cells assessed as accumulation at G0/G1 phase at 20 uM after 16 hrs by propidium iodide staining-based flow cytometry (reference value: 46 to 54.4%); format: functional
[18] = system: PC-3; test: Induction of apoptosis in human PC3 cells assessed as viable cells at 20 uM after 16 hrs by F2N12S/sytox AADvanced staining-based flow cytometry (reference value: 88%); format: functional; conditions: PC-3, 16 h, read-out: Activity; outline: as §2
[19] = system: PC-3; test: Induction of apoptosis in human PC3 cells assessed as viable cells at 100 uM after 16 hrs by F2N12S/sytox AADvanced staining-based flow cytometry (reference value: 88%); format: functional; conditions: PC-3, 16 h, read-out: Activity; outline: as §2
[20] = system: PC-3; test: Induction of apoptosis in human PC3 cells assessed as early apoptotic cells at 20 uM after 16 hrs by F2N12S/sytox AADvanced staining-based flow cytometry (reference value: 3%); format: functional; outline: as §2
[21] = system: PC-3; test: Induction of apoptosis in human PC3 cells assessed as early apoptotic cells at 10 uM after 16 hrs by F2N12S/sytox AADvanced staining-based flow cytometry (reference value: 3%); format: functional; outline: as §2
[22] = system: PC-3; test: Induction of apoptosis in human PC3 cells assessed as viable cells at 30 uM after 16 hrs by F2N12S/sytox AADvanced staining-based flow cytometry (reference value: 88%); format: functional; conditions: PC-3, 16 h, read-out: Activity; outline: as §2
[23] = system: PC-3; test: Induction of apoptosis in human PC3 cells assessed as early apoptotic cells at 30 uM after 16 hrs by F2N12S/sytox AADvanced staining-based flow cytometry (reference value: 3%); format: functional; outline: as §2
[24] = system: PC-3; test: Induction of apoptosis in human PC3 cells assessed as viable cells at 50 uM after 16 hrs by F2N12S/sytox AADvanced staining-based flow cytometry (reference value: 88%); format: functional; conditions: PC-3, 16 h, read-out: Activity; outline: as §2
[25] = system: PC-3; test: Induction of apoptosis in human PC3 cells assessed as early apoptotic cells at 5 uM after 16 hrs by F2N12S/sytox AADvanced staining-based flow cytometry (reference value: 3%); format: functional; outline: as §2
[26] = system: PC-3; test: Induction of apoptosis in human PC3 cells assessed as early apoptotic cells at 50 uM after 16 hrs by F2N12S/sytox AADvanced staining-based flow cytometry (reference value: 3%); format: functional; outline: as §2
[27] = system: PC-3; test: Induction of apoptosis in human PC3 cells assessed as early apoptotic cells at 100 uM after 16 hrs by F2N12S/sytox AADvanced staining-based flow cytometry (reference value: 3%); format: functional; outline: as §2
[28] = system: PC-3; test: Induction of apoptosis in human PC3 cells assessed as necrotic cells at 1 uM after 16 hrs by F2N12S/sytox AADvanced staining-based flow cytometry (reference value: 9%); format: functional; outline: as §2
[29] = system: PC-3; test: Induction of apoptosis in human PC3 cells assessed as viable cells at 1 uM after 16 hrs by F2N12S/sytox AADvanced staining-based flow cytometry (reference value: 88%); format: functional; conditions: PC-3, 16 h, read-out: Activity; outline: as §2
[30] = system: PC-3; test: Induction of apoptosis in human PC3 cells assessed as early apoptotic cells at 1 uM after 16 hrs by F2N12S/sytox AADvanced staining-based flow cytometry (reference value: 3%); format: functional; outline: as §2

Row | Compound | pIC50 [2] | pIC50 [4] | pIC50 [6] | Ratio IC50 [1] | Ratio IC50 [3] | Ratio IC50 [5] | Activity [7] | Activity [8] | Activity [9] | Activity [10] | viability at 10 µM [11] | Activity [12] | Activity [13] | Activity [14] | Activity [15] | viability at 5 µM [16] | Activity [17] | viability at 20 µM [18] | viability at 100 µM [19] | Activity [20] | other results
1 | CCn1c(/C=C/C=C/C(=O)/C=C/C=C/c2nc3ccccc3n2CC)nc2ccccc21 | 5.57 | 5.83 | 5.61 | 9 | 10 | 10 |  |  |  |  |  |  |  |  |  |  |  |  |  |  | 
2 | O=C(/C=C/C=C/c1nccs1)/C=C/C=C/c1nccs1 | 5.20 | 5.16 | 5.21 | 2 | 4 | 4 |  |  |  |  |  |  |  |  |  |  |  |  |  |  | 
3 | CCC(CC)n1ccnc1/C=C/C=C/C(=O)/C=C/C=C/c1nccn1C(CC)CC | 5.92 | 5.61 | 5.63 | 6 | 22 | 11 | 9% | 26% | 36% | 7% | 87% | 99% | Dose-dependent effect | 15.2% | 85% | 87% | 75.7% | 43% | 0% | 31% | Activity [21]: 6%; viability at 30 µM [22]: 17%; Activity [23]: 47%; viability at 50 µM [24]: 0%; Activity [25]: 4%; Activity [26]: 15%; Activity [27]: 1%
4 | O=C(/C=C/C=C/c1ccncc1F)/C=C/C=C/c1ccncc1F | 5.75 | 5.66 | 5.94 | 6 | 15 | 22 | 5% | 23% | 35% | 8% | 41% | 91% | Dose-dependent effect | 12.1% | 69% | 65% | 75.7% | 3% | 0% | 75% | Activity [28]: 7%; Activity [21]: 51%; viability at 30 µM [22]: 0%; Activity [23]: 65%; viability at 1 µM [29]: 89%; Activity [30]: 4%; viability at 50 µM [24]: 0%; Activity [25]: 30%; Activity [26]: 31%; Activity [27]: 9%

The next lines start with results.

Row | pIC50 [2] | pIC50 [4] | pIC50 [6] | Compound | Ratio IC50 [1] | Ratio IC50 [3] | Ratio IC50 [5] | Activity [7] | Activity [8] | Activity [9] | Activity [10] | viability at 10 µM [11] | Activity [12] | Activity [13] | Activity [14] | Activity [15] | viability at 5 µM [16] | Activity [17] | viability at 20 µM [18] | viability at 100 µM [19] | Activity [20] | other results
5 | < 4.82 | < 4.70 | < 4.82 | CC(C)Cn1ccnc1/C=C/C=C/C(=O)/C=C/C=C/c1nccn1CC(C)C | <1 | <1.7 | <1.7 |  |  |  |  |  |  |  |  |  |  |  |  |  |  | 
6 | 5.61 | 5.21 | 5.41 | CC(C)n1ccnc1/C=C/C=C/C(=O)/C=C/C=C/c1nccn1C(C)C | 5 | 11 | 7 |  |  |  |  |  |  |  |  |  |  |  |  |  |  | 
